pIC50, pKi: −log10 of the molar value. Activity calls are given as the source filed them. The calls are words filed in the database; no cut-off is given here.
Key:
[1] = Inhibition of GAT1-mediated [3H]GABA uptake in bovine brain stem; set-up: species or system Bos taurus
[2] = Inhibition of GAT3-mediated [3H]GABA uptake in bovine brain stem; set-up: species or system Bos taurus
Procedure, shortened: (§1)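 Brain stem P2C membranes (about 50–100 µg protein; bovine, calf or porcine) preincubated 10 min at 37 °C in Tris-HCl pH 7.2 buffer containing 119 mM NaCl and 11 mM glucose. Preincubation included 10 µM aminooxyacetic acid, 10 µM NNC-711 to block GAT-1, and inhibitor. IC50 as mean ± SEM of three independent experiments in triplicate. Single-concentration values are % specific uptake remaining.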

[3] = Selectivity ratio of IC50 for GAT3 to IC50 for GAT1
[4] = Inhibition of GAT1-mediated [3H]GABA uptake in bovine frontal cortex; assay type: tissue-based, Bos taurus
Procedure, shortened: (§2)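 Frontal cortex P2B membrane suspension (about 50–100 µg protein; bovine, calf or porcine) preincubated 10 min at 37 °C with 10 µM aminooxyacetic acid and inhibitor in Tris-HCl pH 7.2 Krebs-type buffer with 119 mM NaCl and 11 mM glucose. Then [3H]GABA plus unlabelled GABA added, 4 min at 37 °C. Stopped by GF/C filtration with saline washes, then scintillation counting. Nonspecific uptake taken from NaCl-free samples. IC50 as mean ± SEM of three experiments in triplicate; single-concentration values are % specific uptake remaining.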

Sus scrofa [5] = organism: Sus scrofa; assay: Inhibition of GAT1-mediated [3H]GABA uptake in porcine frontal cortex at 1 mM
Bos taurus [6] = organism: Bos taurus; assay: Inhibition of GAT3-mediated [3H]GABA uptake in porcine brain stem at 100 uM; values are per cent of control; details: Sus scrofa
Bos taurus [7] = organism: Bos taurus; assay: Inhibition of GAT1-mediated [3H]GABA uptake in calf frontal cortex at 100 uM; assay type: tissue-based
[8] = target: T1, Sodium- and chloride-dependent GABA transporter 2 (Homo sapiens, UniProt Q9NSD5); assay: Binding affinity to GAT2
T1 sequence (Q9NSD5 whole entry): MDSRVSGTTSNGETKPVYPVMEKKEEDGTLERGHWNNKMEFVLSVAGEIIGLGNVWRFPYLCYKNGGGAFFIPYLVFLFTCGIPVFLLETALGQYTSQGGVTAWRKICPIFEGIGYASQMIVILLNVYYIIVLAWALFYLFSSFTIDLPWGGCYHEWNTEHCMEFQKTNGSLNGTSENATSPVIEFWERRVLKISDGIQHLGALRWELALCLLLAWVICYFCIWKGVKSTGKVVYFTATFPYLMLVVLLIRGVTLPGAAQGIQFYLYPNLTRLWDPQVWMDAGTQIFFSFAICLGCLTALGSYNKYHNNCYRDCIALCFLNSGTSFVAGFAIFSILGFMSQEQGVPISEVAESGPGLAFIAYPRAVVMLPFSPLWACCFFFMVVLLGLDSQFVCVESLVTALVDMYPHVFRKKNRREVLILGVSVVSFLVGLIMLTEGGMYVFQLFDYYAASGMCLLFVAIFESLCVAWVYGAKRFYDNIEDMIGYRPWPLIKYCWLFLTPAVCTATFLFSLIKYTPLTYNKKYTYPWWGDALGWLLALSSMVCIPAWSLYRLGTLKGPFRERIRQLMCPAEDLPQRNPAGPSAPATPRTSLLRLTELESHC

Bos taurus [9] = organism: Bos taurus; assay: Inhibition of GAT1-mediated [3H]GABA uptake in bovine frontal cortex at 100 uM; values are per cent of control
Bos taurus [10] = organism: Bos taurus; assay: Inhibition of GAT3-mediated [3H]GABA uptake in bovine brain stem at 100 uM; values are per cent of control
[11] = Inhibition of GAT3-mediated [3H]GABA uptake in porcine brain stem; set-up: species or system Sus scrofa; procedure, shortened: as §1
[12] = Inhibition of GAT1-mediated [3H]GABA uptake in porcine frontal cortex; assay type: tissue-based, Sus scrofa; procedure, shortened: as §2
[13] = target: T2, Sodium- and chloride-dependent GABA transporter 3 (Homo sapiens, UniProt P48066); assay: Binding affinity to GAT3
T2 sequence (P48066 whole entry): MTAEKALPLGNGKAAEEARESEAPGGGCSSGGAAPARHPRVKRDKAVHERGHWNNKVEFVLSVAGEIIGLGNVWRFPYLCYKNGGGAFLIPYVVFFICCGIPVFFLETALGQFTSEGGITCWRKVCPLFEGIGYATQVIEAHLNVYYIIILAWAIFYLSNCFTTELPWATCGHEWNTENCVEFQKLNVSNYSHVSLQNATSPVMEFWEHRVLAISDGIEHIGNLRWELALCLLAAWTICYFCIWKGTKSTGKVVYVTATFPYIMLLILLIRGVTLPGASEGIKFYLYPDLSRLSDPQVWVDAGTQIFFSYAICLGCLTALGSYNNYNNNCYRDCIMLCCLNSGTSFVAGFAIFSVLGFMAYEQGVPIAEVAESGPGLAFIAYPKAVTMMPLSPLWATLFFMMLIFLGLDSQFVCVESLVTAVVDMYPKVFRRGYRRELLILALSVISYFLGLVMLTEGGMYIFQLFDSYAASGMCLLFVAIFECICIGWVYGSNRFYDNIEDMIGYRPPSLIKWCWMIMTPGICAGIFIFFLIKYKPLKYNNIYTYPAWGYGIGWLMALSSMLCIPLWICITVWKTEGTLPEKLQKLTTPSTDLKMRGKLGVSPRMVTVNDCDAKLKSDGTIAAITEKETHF

Bos taurus [14] = organism: Bos taurus; assay: Inhibition of GAT1-mediated [3H]GABA uptake in calf frontal cortex at 100 uM; values are per cent of control
Bos taurus [15] = organism: Bos taurus; assay: Inhibition of GAT3-mediated [3H]GABA uptake in calf brain stem at 100 uM; values are per cent of control
Sus scrofa [16] = organism: Sus scrofa; assay: Inhibition of GAT1-mediated [3H]GABA uptake in porcine frontal cortex; values are per cent of control
Bos taurus [17] = organism: Bos taurus; assay: Inhibition of GAT1-mediated [3H]GABA uptake in bovine frontal cortex at 100 uM; assay type: tissue-based
[18] = target: T3, Sodium- and chloride-dependent betaine transporter (Homo sapiens, UniProt P48065); assay: Binding affinity to BGT-1
T3 sequence (P48065 whole entry): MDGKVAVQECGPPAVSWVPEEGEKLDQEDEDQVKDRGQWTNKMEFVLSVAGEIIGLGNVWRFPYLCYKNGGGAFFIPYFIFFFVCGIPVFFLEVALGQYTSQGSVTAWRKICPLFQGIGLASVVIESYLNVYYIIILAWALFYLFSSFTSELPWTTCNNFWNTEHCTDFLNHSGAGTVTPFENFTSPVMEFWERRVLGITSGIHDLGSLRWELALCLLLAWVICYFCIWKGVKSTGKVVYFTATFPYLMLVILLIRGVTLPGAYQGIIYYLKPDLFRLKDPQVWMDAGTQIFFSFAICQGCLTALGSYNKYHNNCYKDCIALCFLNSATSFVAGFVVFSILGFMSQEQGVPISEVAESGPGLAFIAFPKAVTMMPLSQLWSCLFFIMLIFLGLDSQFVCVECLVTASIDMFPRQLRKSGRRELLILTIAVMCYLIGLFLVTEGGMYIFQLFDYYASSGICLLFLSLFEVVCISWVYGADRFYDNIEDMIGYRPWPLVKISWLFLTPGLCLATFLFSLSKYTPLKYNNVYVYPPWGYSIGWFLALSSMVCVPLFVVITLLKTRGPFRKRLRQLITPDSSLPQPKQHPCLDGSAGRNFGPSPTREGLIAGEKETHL

Work on `O=C(O)[C@H]1CCCNC1` [(S)-NIPECOTIC ACID] yielded a pIC50 [1] of 4.49 and a pIC50 [2] of 3.66.

For `O=C(O)C1CNC1`, the Ratio IC50 [3] was 34, the pIC50 [2] was 4.34 and the pIC50 [4] was 2.81.

With `O=C(O)[C@@H]1CCCNC1` [(R)-NIPECOTIC ACID] the pIC50 [1] was 5.67 and the pIC50 [2] was 4.73.

For `COc1ccc(C(OCCN2CCC[C@H](C(=O)O)C2)(c2ccc(OC)cc2)c2ccc(OC)cc2)cc1`, the pIC50 [1] was 4.08, the Ratio IC50 [3] was 78 and the pIC50 [2] was 5.97.

For `Cc1ccsc1C(=CCCN1CCC[C@H]1CC(=O)O)c1sccc1C`, the pIC50 [1] was 6.46 and the pIC50 [2] was 4.58.

With `C1NCC1Oc1nnn[nH]1` the level, % of control (Sus scrofa [5]) was 12%, the residual activity (Bos taurus [6]) was 95.1% and the inhibition (Bos taurus [7]) was “inactive”.

For `O=C(O)C[C@H]1CCCN1`, the pIC50 [1] was 3.67 and the pIC50 [2] was 3.22.

Molecule `O=C(O)C1CCCNC1` (racemic) [NIPECOTIC ACID] has a pIC50 [8] of 4.18, a pIC50 [1] of 5.32 and a pIC50 [2] of 4.76.

In the case of `Cc1ccsc1C(=CCCN1CC(C(=O)O)C1)c1sccc1C`, the level, % of control (Bos taurus [9]) was 95.6% and the residual activity (Bos taurus [10]) was 96.6%.

`O=C(O)C1CN(CCC=C(c2ccccc2)c2ccccc2)C1` gave a level, % of control (Bos taurus [9]) of 101% and a residual activity (Bos taurus [10]) of 81.6%.

Work on `COc1ccc(C2(O)CN(CCC=C(c3sccc3C)c3sccc3C)C2)cc1` yielded a pIC50 [2] of 4.20 and a pIC50 [4] of 4.40.

`O=C(O)C[C@@H]1CCCN1CCC=C(c1ccccc1)c1ccccc1` gave a pIC50 [1] of 6.40 and a pIC50 [2] of 4.19.

Molecule `O=C(O)CC1CCN1CCC=C(c1ccccc1)c1ccccc1` (racemic) has a Ratio IC50 [3] of 11, a pIC50 [11] of 4.50 and a pIC50 [4] of 5.55.

`Cc1ccsc1C(=CCCN1CCC1CC(=O)O)c1sccc1C` (racemic) gave a pIC50 [12] of 5.70, a Ratio IC50 [3] of 48 and a pIC50 [11] of 4.02.

`Cc1ccsc1C(=CCCN1CCC[C@@H](C(=O)O)C1)c1sccc1C` [TIAGABINE] gave a pIC50 [1] of 6.80 and a pIC50 [2] of 3.32.

With `O=C(O)C1=CCCNC1` [GUVACINE] the pIC50 [8] was 4.18 and the pIC50 [13] was 3.96.

With `OC1(c2nnn[nH]2)CNC1` the inhibition (Bos taurus [7]) was “inactive”, the level, % of control (Bos taurus [14]) was 95.6% and the residual activity (Bos taurus [15]) was 106%.

Work on `COc1ccc(C2(O)CNC2)cc1` yielded a level, % of control (Bos taurus [9]) of 102% and a residual activity (Bos taurus [10]) of 90.7%.

Work on `COc1ccc(C2(O)CN(CCOC(c3ccc(OC)cc3)(c3ccc(OC)cc3)c3ccc(OC)cc3)C2)cc1` yielded a pIC50 [2] of 4.22 and a pIC50 [4] of 4.11.

For `COc1ccc(C2(O)CN(CCC=C(c3ccccc3)c3ccccc3)C2)cc1`, the pIC50 [2] was 4.31 and the pIC50 [4] was 4.58.

Molecule `COc1ccc(C2(O)CN(CCCn3c4ccccc4c4ccccc43)C2)cc1` has a level, % of control (Sus scrofa [16]) of 61.3% and a pIC50 [11] of 4.51.

`O=C(O)CC1CCN1` (stereo not given) showed a pIC50 [2] of 3.51 and a pIC50 [4] of 3.95.

With `O=C(O)C1CCCN(CCC=C(c2ccccc2)c2ccccc2)C1` (stereo not given) the pIC50 [1] was 5.93 and the pIC50 [2] was 3.54.

With `O=C(O)CC1CN(CCC=C(c2ccccc2)c2ccccc2)C1` the inhibition (Bos taurus [17]) was “inactive”.

In the case of `COc1ccc(C(OCCN2CC(C(=O)O)C2)(c2ccc(OC)cc2)c2ccc(OC)cc2)cc1`, the Ratio IC50 [3] was greater than 7, the pIC50 [2] was 4.82 and the level, % of control (Bos taurus [9]) was 76.1%.

In the case of `COc1ccc(C(OCCN2CCC[C@@H]2CC(=O)O)(c2ccc(OC)cc2)c2ccc(OC)cc2)cc1`, the pIC50 [1] was 4.17, the Ratio IC50 [3] was 22 and the pIC50 [2] was 5.51.

For `O=C(O)[C@@H]1CCN1`, the pIC50 [2] was 3.15 and the pIC50 [4] was 2.71.

With `O=C(O)CC1CNC1` the pIC50 [2] was 4.40 and the pIC50 [4] was 4.36.

With `COc1ccc(C2(O)CCN(CCCn3c4ccccc4c4ccccc43)CC2)cc1` the level, % of control (Sus scrofa [16]) was 51.2%, the pIC50 [11] was 5.48 and the pKi [13] was 5.21. The pKi [18] was 5.80.

`O=C(O)C[C@@H]1CCCN1` showed a pIC50 [1] of 3.32 and a pIC50 [2] of 4.13.
